Compounds with a hit are over-represented: about 4.3% of the library has one in this group of screens.
Rin1-Abl PPI inh: blocks binding of human Rin1 to Abl | TR-FRET Rin1/Abl binding, biochemical | 360,000 tested, 0.4% active | inhibition, % at 7.35 µM | P00519+Q13671; in the data active = inhibition above about 5%, passing the limit was not always enough
UBC13 polyUb: inhibitors of human UBC13 polyubiquitin chain formation; P61088; TR-FRET; inhibition, % at 20 µM; 330,000 tested, 0.47% active; AID 485273; in the data active = inhibition above about 45%, passing the limit was not always enough
PREPL inh: inhibitors of human prolyl oligopeptidase-like enzyme PREPL | recombinant PREPL, fluorescence polarization activity-based probe | inhibition, % at 5.96 µM | 320,000 tested, 0.68% active; in the data active = inhibition above about 43%
Target sequence (Q4J6C6 whole entry, looked up): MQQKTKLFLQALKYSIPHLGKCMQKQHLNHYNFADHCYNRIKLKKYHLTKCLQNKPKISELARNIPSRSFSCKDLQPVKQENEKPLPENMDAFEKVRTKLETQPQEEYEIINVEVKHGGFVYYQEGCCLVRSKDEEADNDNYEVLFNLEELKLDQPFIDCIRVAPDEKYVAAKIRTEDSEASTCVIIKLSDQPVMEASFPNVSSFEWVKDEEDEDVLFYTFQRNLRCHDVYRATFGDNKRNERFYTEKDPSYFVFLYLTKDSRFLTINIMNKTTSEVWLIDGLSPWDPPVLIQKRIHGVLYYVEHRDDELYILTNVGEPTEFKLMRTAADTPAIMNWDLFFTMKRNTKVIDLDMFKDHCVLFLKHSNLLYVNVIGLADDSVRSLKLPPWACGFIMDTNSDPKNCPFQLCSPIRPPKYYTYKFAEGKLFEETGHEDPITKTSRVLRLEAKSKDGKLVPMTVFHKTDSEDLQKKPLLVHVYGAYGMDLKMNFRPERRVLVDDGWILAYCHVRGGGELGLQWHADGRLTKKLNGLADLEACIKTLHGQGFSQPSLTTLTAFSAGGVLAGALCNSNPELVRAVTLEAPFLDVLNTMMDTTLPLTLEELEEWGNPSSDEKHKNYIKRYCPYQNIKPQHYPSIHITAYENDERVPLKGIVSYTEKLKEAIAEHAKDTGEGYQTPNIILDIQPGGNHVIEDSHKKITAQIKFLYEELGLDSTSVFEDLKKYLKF
SUMO HTRF inh: inhibitors of human SUMOylation (UBC9); P63279; HTRF SUMOylation assay, SAE1/SAE2 + UBC9, in vitro; inhibition, % at 35 µM; 290,000 tested, 0.36% active; in the data active = inhibition above about 50%, passing the limit was not always enough
ALR inh: blocks human ALR sulfhydryl oxidase activity | AID 485317 | 290,000 tested, 3.8% active | purified ALR, DTT oxidation, H2O2 HRP-luminol luminescence | P55789 | inhibition, % (no concentration beside the values);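 active = mean replicate inhibition above about 79%, with every replicate also reaching it, limit read from the data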
RBBP9 inhibitor: inhibitors of human serine hydrolase RBBP9; inhibition, % at 7.94 µM; recombinant RBBP9, FP-Rh probe fluorescence polarization; AID 1515; O75884; 220,000 tested, 0.2% active;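 active = inhibition above the campaign mean of all tested compounds plus 3 SD, cut at about 14% in these data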
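system = RBBP9 protein | input = RBBP9 at 2.5 µM in dispensed solution, before mixing | measured by = fluorescence polarization (mP), excitation 525 nm, emission 598 nm | incubation = enzyme-compound preincubation 30 min, then probe labeling 45 min, 25 °C | buffer or medium = Tris-NaCl-Pluronic buffer, pH 8.0 | compound = single dose 7.94 µM | also added = FP-Rh probe, 375 nM dispensing solution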
RBBP9 confirm: confirmation of human RBBP9 inhibitors | inhibition, % at 7.94 µM | shares compounds with RBBP9 inhibitor | recombinant RBBP9, FP-Rh probe fluorescence polarization | 410 tested, 36% active;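 active = inhibition above the hit cutoff derived for the primary screen, cut at about 15% in these data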
Of the large screens only hits and unclear results are named; the others gave an inactive call (follow-up assays come after a bar, where shown).

COc1ccccc1/C=C1\CCC(C2CCCC2)C1=O (centres undefined)	none (no result: RBBP9 inhibitor)
COC(=O)CC(=O)CSc1nc2c(cc1C#N)CCC2	RBBP9 inhibitor 24 | RBBP9 confirm inactive
O=C(NCc1ccco1)c1ccc(-c2cccc(Cl)c2)o1	none
COc1cc(/C=N/Nc2ccc(C(F)(F)F)cn2)cc(OC)c1O	RBBP9 inhibitor 17 (no result: PREPL inh, ALR inh) | RBBP9 confirm 15
c1ccc(CCSc2ncnc3nc[nH]c23)cc1	none
C/C(=N\Nc1ccc(Cl)c(C(=O)O)c1)c1cccc2ccccc12	none (no result: RBBP9 inhibitor)
O=C(NN=C1CCCC1)c1ccccc1OCCOc1ccccc1	RBBP9 inhibitor 23 | RBBP9 confirm inactive
COC(=O)c1sc2nc(-c3ccco3)ccc2c1N	ALR inh 98, RBBP9 inhibitor 22 | RBBP9 confirm 32
COc1cc2ncnc(NCCCN3CCOCC3)c2cc1OC	RBBP9 inhibitor 15 (no result: ALR inh) | RBBP9 confirm inactive
CC(C)C[C@H](N)c1nnc(SCc2ccc(Cl)cc2)o1	RBBP9 inhibitor 16 | RBBP9 confirm inactive
O=C(Cn1c2ccccc2c(=O)c2ccccc21)Nc1ccccc1F	none
OCCN1CCN(CC/C=C2/c3ccccc3CSc3ccccc32)CC1	none (no result: SUMO HTRF inh, RBBP9 inhibitor)
CN(C)c1ccc(S(=O)(=O)NCC(=O)NCCC2=CCCCC2)cc1[N+](=O)[O-]	none (no result: SUMO HTRF inh, RBBP9 inhibitor)
Oc1ccc(Nc2nc3ccccc3nc2Nc2ccc(O)cc2)cc1	ALR inh 96, RBBP9 inhibitor 21 | RBBP9 confirm 37
CCC(C)(C)n1nnnc1C(c1cccs1)N1CCc2ccccc21 (centres undefined)	none
Fc1ccc(-c2nc(-c3cnccn3)no2)c(Cl)c1	none
C[C@@H]1CN([C@H](C)CO)C(=O)CCCn2nncc2CO[C@H]1CN(C)Cc1cccnc1	none (no result: UBC13 polyUb, PREPL inh, SUMO HTRF inh, ALR inh, RBBP9 inhibitor)
CN(C)c1ccc(NC(=O)Nc2csc3ccccc23)cc1	RBBP9 inhibitor 19 (no result: ALR inh) | RBBP9 confirm 58
Cc1cccc(-c2ccc3c(c2)C2CC3CCN2Cc2ccc3c(c2)OCO3)c1 (centres undefined)	none (no result: UBC13 polyUb, PREPL inh, SUMO HTRF inh, ALR inh, RBBP9 inhibitor)
O=c1c2ccccc2nc(/C=C/c2cccnc2)n1Cc1ccccc1	SUMO HTRF inh 82, RBBP9 inhibitor 15 (no result: UBC13 polyUb, PREPL inh, ALR inh) | RBBP9 confirm 55
CCCCOP(=O)(OCCCC)C1(NS(=O)(=O)c2ccccc2)C=CC(=O)c2ccccc21 (centres undefined)	RBBP9 inhibitor 24 | RBBP9 confirm 16
CCOC(=O)C1=C(SCC(=O)Nc2ccccc2)NC(=O)C(C#N)C12CCCCC2 (centres undefined)	ALR inh 89, RBBP9 inhibitor 15 | RBBP9 confirm inactive
CCOC(=O)C1=C(C)N(c2ccc(C)cc2)C(=O)/C1=C\c1ccc(O)c(OC)c1	RBBP9 inhibitor 15 | RBBP9 confirm 29
CCOc1ccc(NS(=O)(=O)c2ccc(NS(=O)(=O)c3ccc(SC)cc3)cc2)cc1	none
Nc1cc(=O)[nH]c(SC/C=C/c2ccccc2)n1	none
COc1ccc(C2=CC(=O)C=CC2=O)cc1	RBBP9 inhibitor 51 (no result: Rin1-Abl PPI inh, UBC13 polyUb, PREPL inh, ALR inh) | RBBP9 confirm 85
O=C(CSc1nc(=O)n(CCCN2CCOCC2)c2c1CCCC2)Nc1cccc([N+](=O)[O-])c1	none (no result: SUMO HTRF inh, RBBP9 inhibitor)
CC(=O)Nc1c(F)cc(Br)cc1F	RBBP9 inhibitor 16 (no result: ALR inh) | RBBP9 confirm inactive
O=C1c2ccccc2C(=O)N1CCN1CCc2ccccc21	RBBP9 inhibitor 17 | RBBP9 confirm inactive
CC(C)NC(=O)CCS(=O)(=O)c1ccc(Br)s1	RBBP9 inhibitor 18 | RBBP9 confirm inactive
CC(=O)N(C1=C(Cl)C(=O)c2ccccc2C1=O)C1CCCCC1	SUMO HTRF inh 71, RBBP9 inhibitor 55 | RBBP9 confirm 89
CC(=O)Nc1ccc(CN(C)c2c(C)nc3ccc(C(=O)NC4CCN(Cc5ccccc5)CC4)cn23)cc1	none (no result: UBC13 polyUb, PREPL inh, SUMO HTRF inh, ALR inh, RBBP9 inhibitor)
O=C(Nc1cccc(Cl)c1)Nc1sccc1-c1nc2ccccc2s1	RBBP9 inhibitor 15 | RBBP9 confirm 19
CCOC(=O)C(CCCCCOc1ccc([N+](=O)[O-])cc1)C(=O)OCC	RBBP9 inhibitor 18 | RBBP9 confirm inactive
Cc1ccc(N=C2CSC(=O)N2)cc1	none
S=C(NNC(=S)Nc1ccc(Cl)cc1)NNc1ccccc1	none (no result: UBC13 polyUb, PREPL inh, SUMO HTRF inh, ALR inh, RBBP9 inhibitor)
O=[N+]([O-])c1ccc(Nc2c3ccccc3nc3ccccc23)cc1	RBBP9 inhibitor 16 (no result: PREPL inh, ALR inh) | RBBP9 confirm inactive
COCCNC(=O)C1(C)CCCN(C(=O)c2ccccc2OC)C1 (centres undefined)	none (no result: UBC13 polyUb, PREPL inh, SUMO HTRF inh, ALR inh, RBBP9 inhibitor)
Cc1ccnc(NC(=O)c2cc3ccccc3oc2=O)c1	none
Cn1ccc(C(=O)N/N=C/c2cccnc2)n1	none (no result: RBBP9 inhibitor)
CCOC(=O)C(C)(C)Sc1ncnc2nc[nH]c12	RBBP9 inhibitor 16 | RBBP9 confirm inactive
O=C(Nc1ccc(NC(=O)c2cccc([N+](=O)[O-])c2)cc1)c1cccc([N+](=O)[O-])c1	none (no result: RBBP9 inhibitor)
O=C(CSc1nnc2ccccn12)N1CCOCC1	RBBP9 inhibitor 14 | RBBP9 confirm inactive
C=CCCC(=O)NC1CC(C)(C)Cc2c1cnn2-c1ccc(OC)cc1 (centres undefined)	none (no result: RBBP9 inhibitor)
CC(=O)Nc1ccc2cc3ccc(NC(C)=O)cc3nc2c1	RBBP9 inhibitor 50 (no result: UBC13 polyUb) | RBBP9 confirm inactive
O=C(O)c1ccccc1NCc1cccs1	none (no result: RBBP9 inhibitor)
COc1ccc(NC(=O)C2CSC3c4ccccc4C(=O)N23)cc1 (centres undefined)	RBBP9 inhibitor 14 | RBBP9 confirm inactive
CCOc1cc(C(=O)NC(C)C2CCCO2)cc(OCC)c1OCC (centres undefined)	RBBP9 inhibitor 16 | RBBP9 confirm inactive
Cc1cc(C)cc(N2C(=O)CSC2c2cccs2)c1 (centres undefined)	none
O=C(c1ccc(NS(=O)(=O)c2ccc(Cl)c(Cl)c2)cc1)N1CCOCC1	none (no result: PREPL inh, SUMO HTRF inh, ALR inh, RBBP9 inhibitor)
CSCCC(NC(=O)c1cccc(C)c1)C(=O)OCC(=O)Nc1c(C)nn(-c2ccccc2)c1C (centres undefined)	none (no result: SUMO HTRF inh, RBBP9 inhibitor)
Cc1csc(NC(=O)CCC(=O)N(CC(=O)NC2CCCCC2)c2ccccc2)n1	none (no result: ALR inh, RBBP9 inhibitor)
CC(C)OC(=O)CC(=O)CSc1nc2c(cc1C#N)CCC2	none
Cc1ccc(S(=O)(=O)c2c(N)n(CCCN(C)C)c3nc4ccccc4nc23)cc1	none
Cc1nc2scc(-c3ccccc3)c2c(=O)n1N=C1C=CC(=O)C=C1	RBBP9 inhibitor 49 (no result: Rin1-Abl PPI inh, PREPL inh, ALR inh) | RBBP9 confirm 59
COc1ccc(OC)c(NC(=O)C2CCN(S(=O)(=O)c3c(C)noc3C)CC2)c1	RBBP9 inhibitor 16 | RBBP9 confirm inactive
CCCCCC(=O)N1C[C@H](n2cc(C3CC3)nn2)[C@@H](O)C[C@@H]1c1ccccc1	none (no result: UBC13 polyUb, PREPL inh, SUMO HTRF inh, ALR inh, RBBP9 inhibitor)
CNC(=O)c1csc(-c2ccc(Cl)cc2)n1	none
CC(C)CCN1CCN(Cc2cnc(N3CCCC3)s2)CC1CCO (centres undefined)	none (no result: ALR inh)
CN(CCOc1ccc(Cl)cc1)C(=O)c1cc(-c2ccco2)nc2ccccc12	none (no result: SUMO HTRF inh, RBBP9 inhibitor)
CN(C)c1ccc(C(=S)Nc2ccccc2)cc1	none (no result: ALR inh)
CCCCSc1cnn(-c2ccccc2)c(=O)c1SCCCC	RBBP9 inhibitor 16 (no result: ALR inh) | RBBP9 confirm inactive
